Drawing on ChEMBL document CHEMBL1158073, “Bioactive compounds from the seed fungus Menisporopsis theobromae BCC 3975” (J Nat Prod, 2006), this text covers MIC and IC50 for twelve compounds.

In brackets after ≈: the same amount, converted by molar mass. Counter-ions that a name gives are not always drawn.

For assay [1], the system named is Mycobacterium tuberculosis. The assay is described as follows: Antimycobacterial activity against Mycobacterium tuberculosis H37Ra by microplate alamar blue assay. The class given is functional. In a few lines:
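M. tuberculosis H37Ra tested by microplate Alamar Blue assay, value reported as MIC. Isoniazid and kanamycin sulfate as reference compounds.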
(In general: Resazurin is reduced to fluorescent resorufin, in cell work by metabolically active cells.)

The next assay concerns Plasmodium falciparum. The experiment in a line: Antimalarial activity against multidrug-resistant Plasmodium falciparum K1 by [3H]hypoxanthine uptake. The class given is functional, organism-based. The essentials: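 P. falciparum K1 kept in continuous culture; in vitro microculture radioisotope method. IC50 taken as the concentration giving 50% reduction in parasite growth, read as uptake of [3H]hypoxanthine. Dihydroartemisinin as positive control.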

Another assay has as its system NCI-H187. The assay is described as follows: Cytotoxicity against human NCI-H187 cells by colorimetric method. The class given is functional, cell-based. In a few lines: (§1)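 Colorimetric cytotoxicity assay following Skehan and co-workers. Cells: BC-1 (human breast cancer) and NCI-H187 (human small cell lung cancer). IC50 values reported in μM. Ellipticine served as the standard positive control.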

Assay [2] can be described thus: Cytotoxicity against human BC1 cells by colorimetric method. The class given is functional, cell-based. The essentials:
as §1

Another assay relates to KB. The experiment in a line: Cytotoxicity against human KB cells by colorimetric method. The class given is functional, cell-based.

With `CCCC(=O)CC/C=C/[C@H](O)[C@@H]1O[C@H]1CO`, the MIC (in general, the lowest concentration found to suppress growth) in assay [1] was above 303 µM. The IC50 (in the assay on Plasmodium falciparum; in the assay on NCI-H187; in assay [2]; with KB) was above 30.3 µM each time.

For `NC[C@H]1O[C@H](O[C@H]2[C@H](O)[C@@H](O[C@H]3O[C@H](CO)[C@@H](O)[C@H](N)[C@H]3O)[C@H](N)C[C@@H]2N)[C@H](O)[C@@H](O)[C@@H]1O` [KANAMYCIN SULFATE], the MIC in assay [1] worked out at 3.43 µM.

In assay [1], `O=C1c2c(O)cccc2[C@H](O)[C@H](O)[C@H]1O` returned an MIC of 952 µM (≈ 200 µg/mL). Besides, the IC50 (in general, the midpoint of a concentration-inhibition curve) was above 95.2 µM with Plasmodium falciparum, 56.6 µM in the assay on NCI-H187, above 95.2 µM in assay [2] and above 95.2 µM in the assay on KB.

Take `C/C=C(\C)C(=O)C(C)C(O)C(C)C(=O)O[C@H]1C=COC=C2C[C@@]3(SC)C(=O)N4[C@H]5C(=CC=C[C@@H]5O)[C@@H](O)[C@@]4(SC)C(=O)N3[C@@H]21` (stereo partly specified): 155 µM (≈ 100 µg/mL) was the least that counted as inhibitory in assay [1] (MIC). Besides, the IC50 in the assay with Plasmodium falciparum was above 30.9 µM; in the assay with NCI-H187, 22.9 µM; in assay [2] it was 29.2 µM; in the assay on KB it was above 30.9 µM.

In the case of `C[C@H]1[C@@H](O)O[C@@H]2O[C@@]3(C)CC[C@H]4[C@H](C)CC[C@@H]1[C@@]24OO3` [ARTENIMOL], the midpoint of inhibition with Plasmodium falciparum, the IC50, lay at 0.004 µM.

Take `Cc1c2ccncc2c(C)c2c1[nH]c1ccccc12` [ELLIPTECINE]: the figures for the 50% inhibitory concentration (IC50) (with NCI-H187; in assay [2]; in the assay on KB) were 1.59 µM, 5.93 µM and 5.41 µM, respectively.

As to `C/C=C(\C)C(=O)C(C)C(O)C(C)C(=O)O[C@H]1C=COC=C2C[C@@]3(SC)C(=O)N4c5c(O)cccc5[C@@H](O)[C@@]4(SC)C(=O)N3[C@@H]21` (stereo partly specified), in assay [1], the MIC was found to be 1.24 µM (≈ 0.8 µg/mL). The IC50 is 2.95 µM in the assay with Plasmodium falciparum, 20.3 µM in the assay on NCI-H187, above 31 µM in assay [2] and above 31 µM in the assay with KB.

As to `C/C=C/C(C=O)=C\C=C\C(O)C(O)[C@@H]1O[C@H]1CO` (relative stereo), the minimum inhibitory concentration (MIC) in assay [1] is above 787 µM. In addition, the 50% inhibitory concentration (IC50) (with Plasmodium falciparum; in the assay on NCI-H187; in assay [2]; in the assay on KB) was above 78.7 µM in each case.

In assay [1], `CS[C@@]12CC3=CC=C[C@H](O)[C@H]3N1C(=O)[C@]1(SC)CC3=COC=C[C@H](O)[C@H]3N1C2=O` registered an MIC of 7.14 µM (≈ 3.1 µg/mL). The half-inhibitory concentration (IC50) (in the assay on Plasmodium falciparum; with NCI-H187; in assay [2]; with KB) was above 46 µM throughout.

`CC(O)CCC/C=C/C(O)C(O)/C=C/c1c(CC(O)C(C)(C)O)ccc(O)c1C=O` (stereo unspecified) gave an MIC in assay [1] of 474 µM (≈ 200 µg/mL). In addition, the half-inhibitory concentration (IC50) (in the assay on Plasmodium falciparum; with NCI-H187; in assay [2]; in the assay on KB) was above 47.3 µM throughout.

Consider `NNC(=O)c1ccncc1` [ISONIAZID], for which the MIC in assay [1] came to 0.29 µM (≈ 0.0398 µg/mL).

Turning to `CCCCC/C=C/C(O)C(O)/C=C/c1c(CC(O)C(C)(C)O)ccc(O)c1CO` (stereo unspecified), in assay [1], inhibition of growth (MIC) required 245 µM (≈ 100 µg/mL). For the same compound, the IC50 (with Plasmodium falciparum; with NCI-H187; in assay [2]; with KB) was above 49 µM in each case.
